This is a sample that favours compounds with a hit; in the whole collection about 3% have one here.
T cruzi repl: blocks replication of Trypanosoma cruzi; inhibition, % (concentration not given with the values); T. cruzi beta-gal in NIH3T3, luminescence, 90 h; actives 1.4% (n = 300,000); AID 1885;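 active = mean inhibition across valid replicates above about 55%, limit read from the data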;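 also: signal also drops with host cell toxicity which is not excluded here; 0% = plate median of DMSO wells and 100% = zero luminescence signal; higher percent means less beta-gal luminescence so fewer parasites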
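compound dosing = single 50 nL compound addition per well in DMSO | material = NIH/3T3 host cells with β-galactosidase reporter T. cruzi | input = 5,000 host fibroblasts per well | timing = ≥90 h infection period, 3 h prior cell attachment | read-out basis = percent inhibition of parasite-derived β-gal signal | detection = GalScreen β-gal luminescence, detergent lysis, 60 min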
NRP1-CendR mod: modulators of CendR peptide binding to human neuropilin-1; O14786; FAM-RPARPAR peptide binding to NRP-1, fluorescence polarization; inhibition, % at 25 µM; actives 0.85% (n = 360,000);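 active = inhibition or corrected inhibition above about 18%, plus a signal ratio from 0.5 to 1.5, limit read from the data, passing the limit was not always enough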
Target sequence (O14786 whole entry, looked up): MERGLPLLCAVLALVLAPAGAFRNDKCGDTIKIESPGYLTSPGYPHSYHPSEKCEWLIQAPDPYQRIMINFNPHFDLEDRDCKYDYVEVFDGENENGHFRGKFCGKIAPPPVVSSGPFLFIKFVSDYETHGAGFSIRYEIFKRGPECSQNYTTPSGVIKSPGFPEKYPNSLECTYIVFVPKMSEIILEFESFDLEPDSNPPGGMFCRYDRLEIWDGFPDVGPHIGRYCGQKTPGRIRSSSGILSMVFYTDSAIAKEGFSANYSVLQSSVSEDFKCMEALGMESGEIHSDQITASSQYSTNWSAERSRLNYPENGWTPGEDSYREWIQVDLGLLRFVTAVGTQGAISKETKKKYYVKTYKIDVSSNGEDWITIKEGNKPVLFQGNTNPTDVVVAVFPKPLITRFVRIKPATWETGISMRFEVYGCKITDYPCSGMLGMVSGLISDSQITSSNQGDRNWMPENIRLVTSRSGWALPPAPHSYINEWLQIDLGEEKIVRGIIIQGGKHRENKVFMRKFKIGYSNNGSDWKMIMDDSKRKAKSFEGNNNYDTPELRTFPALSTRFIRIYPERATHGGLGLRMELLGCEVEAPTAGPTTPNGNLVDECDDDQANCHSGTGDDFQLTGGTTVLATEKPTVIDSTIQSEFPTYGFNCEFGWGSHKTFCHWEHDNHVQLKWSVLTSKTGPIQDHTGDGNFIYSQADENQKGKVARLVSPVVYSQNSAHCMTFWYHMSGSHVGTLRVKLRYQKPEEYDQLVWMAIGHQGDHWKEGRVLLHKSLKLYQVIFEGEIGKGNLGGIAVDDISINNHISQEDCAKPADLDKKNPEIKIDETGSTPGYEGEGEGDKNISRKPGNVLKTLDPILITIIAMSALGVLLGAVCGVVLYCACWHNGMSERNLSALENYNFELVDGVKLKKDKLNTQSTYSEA
AI-2 QS modul: Vibrio harveyi AI-2 quorum sensing modulation | actives 0.4% (n = 300,000) | activity change, % at 7.5 µM | Vibrio harveyi JMH597 AI-2 luminescence/OD600 ratio, 9 h; stronger effect = lower value; strain lacks LuxN and CqsS sensors; 0 = neutral-control median; in the data active = activity change below about -75%, passing the limit was not always enough;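 also: luminescence divided by OD600 gain over 9 h not by final OD600 alone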
CR mimetic SO: caloric restriction mimetics inhibiting age-related superoxide in yeast | superoxide response (% of plate mean), % at 10 µM | actives 0.18% (n = 330,000) | S. cerevisiae aged cells, superoxide DHE fluorescence; stronger effect = lower value;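 active = superoxide response under a set limit, about three screen SD below normal, cut at about 65% in these data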;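 also: yeast aged for seven days with compound at 30 °C before DHE staining; 100% = average MFI of all compound-treated wells on the plate with controls excluded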
HIF act: HIF pathway transcriptional activation; U2OS HRE-luciferase reporter, luminescence; normalized: DMSO 0%, desferrioxamine 100%; actives 0.32% (n = 300,000); activation, % at 7.5 µM (by protocol);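 active = mean activation of at least 10% of the iron chelator positive control signal, with at least half of replicates also reaching 10%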
V-ATPase pH: regulators of yeast V-ATPase proton transport | actives 0.37% (n = 350,000) | S. cerevisiae, pHLuorin cytosolic pH fluorescence | response, % at 10 µM; in the data active = response mostly above about 7.3%, no sharp cut-off; inactive = mostly below about 5.4%; also: actives read high
V-ATPase pH SP: yeast V-ATPase proton transport regulation | AID 602197 | actives 2% (n = 980) | S. cerevisiae pHLuorin cytosolic pH | shares compounds with V-ATPase pH | response, % at 10 µM; in the data active = response above about 24%;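 also: plate controls were vehicle wells for no effect and positive control wells for full effect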
The depositor's hits bear a star; x = no result shown.

SMILES	T cruzi repl	NRP1-CendR mod	AI-2 QS modul	CR mimetic SO	HIF act	V-ATPase pH	V-ATPase pH SP
COc1ccc(-c2cccc(-c3cc(=O)oc4cc(OC)c(OC)c(OC)c34)c2)cc1	x	2	x	95	x	8.2*	-35
Cc1ncsc1CCOC(=O)c1ccc([N+](=O)[O-])cc1	8	-8	46	102	0	45*	-1
N=C1c2ccccc2CN1NC(=O)COc1ccc(Cl)cc1	-9	-7	33	91	0	11*	1
COc1ccc(OCC(=O)OC2CCCN(C)C2)cc1 (centres undefined)	8	5	3	93	-1	-5	x
Cc1cc(-c2ccccc2)nc(N(C)NC(=O)c2ccc(Cl)cc2)c1S(C)(=O)=O	8	-4	6	106	0	18*	-3
COCCn1c(SCC(=O)NNC(=O)c2ccccc2)nc2ccccc21	x	-8	x	88	x	12*	-1
Cc1ccc(-n2cc(-c3ccccc3)c3c(N4CCOCC4)ncnc32)cc1	2	-2	24	x	0	2	x
O=C(CCc1nnc(-c2ccc3c(c2)OCO3)o1)NC(c1cccnc1)C(F)(F)F (centres undefined)	x	1	6	113	x	8.6*	2
CC1Sc2ccc(S(=O)(=O)CCC(=O)N3CCCCC3)cc2NC1=O (centres undefined)	16	1	x	109	0	0	x
CC(=O)O[C@H]1CC[C@@]2(C)C(=CC[C@H]3[C@@H]4CC[C@H](C5(C)OCCO5)[C@@]4(C)CC[C@@H]32)C1	5	-5	15	101	1	2	x
CC1CN(CC(O)COc2ccc(C(C)C)cc2)CC(C)O1 (centres undefined)	-6	-6	-17	120	0	8.8*	0
CC(C)N(C(=O)CSc1nnnn1C1CCCC1)C(C)C	7	9	-2	92	0	8.1*	-2
COc1ccc(N(CC(=O)O)S(=O)(=O)c2ccccc2[N+](=O)[O-])c(OC)c1	-4	0	20	91	0	2	x
COC(C[C@@H]1O[C@@H]1[C@H](O)[C@H](C)OCc1ccccc1)OC	-17	19	8	x	1	-3	x
COc1ccnc(Oc2ccccc2)c1C(=O)N/C=N/OCc1ccccc1	16	-2	22	93	0	0	x
CCn1cc(CN2CCCC(CO)(Cc3cccc(Cl)c3)C2)cn1 (centres undefined)	26	0	11	91	0	13*	1
CCn1cc(S(=O)(=O)N2CCN(Cc3cccc(Cl)c3)CC2)cn1	5	0	8	100	0	6.1*	1
CCOC(=O)CSCC(=O)Nc1c(C(=O)C2CC2)oc2ccccc12	-5	-9	10	108	0	7.5*	1
Cc1ccc(N2NC(=O)/C(=C/c3ccc(-c4ccc(Cl)c(C(=O)O)c4)o3)C2=O)cc1	-12	-30	12	98	0	-2	x
Cc1cccc(Nc2ccc(S(=O)(=O)N3CCOCC3)cc2[N+](=O)[O-])c1	x	6	x	76	x	-1	x
Nc1nnc(SCC(=O)Nc2ccc(N3CCOCC3)c(Cl)c2)s1	-13	0	29	110	0	7.4*	-1
CCc1cccc(CC)c1NC(=S)NCCc1ccc(O)c(O)c1	11	2	-1	87	-1	0	x
COc1ccc(Cl)cc1NC(=S)NCCSc1ccc(C)cc1	28	-3	27	107	0	7.6*	4
O=C(Nc1ccccc1)OCc1cnc(Cl)s1	-5	3	-14	116	1	7.0*	2
CS(=O)(=O)N1CCN(c2ccc(NC(=O)CSc3nnc(-c4ccco4)o3)cc2)CC1	-19	8	12	101	0	-1	x
CC/C(C)=N\NC(=O)CNC(=O)c1ccc(Cl)cc1Cl	-15	17	18	110	0	12*	2
